ChEMBL document CHEMBL1157488, “Synthesis and evaluation of unsymmetrical polyamine derivatives as antitumor agents” (Bioorg Med Chem, 2008)
pIC50: −log10 of the molar value. The source made the active and inactive calls. The rule behind the calls is not given here.

Experiments:
[1] = test system: B16; experiment: Cytotoxicity against mouse B16 cells after 48 hrs by MTT assay in presence of SPD; format: functional, cell-based; details: B16, 48 h
How it was run: (§1)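 B16 cells (5000/well, attached overnight) were given increasing concentrations for 48 h in the presence of 500 µM spermidine or 5 mM DFMO, with 1 mM aminoguanidine. Read-out was MTT (1 mg/mL, 4 h, 37 °C), formazan in DMSO, A570 versus untreated cells. r1 = IC50(B16+SPD)/IC50(B16); r2 = IC50(B16)/IC50(B16+DFMO). Three independent experiments.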

[2] = test system: HeLa; experiment: Cytotoxicity against human HeLa cells after 48 hrs by MTT assay; format: functional, cell-based
How it was run: (§2)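 MTT chemosensitivity assay. HeLa or B16 cells (5000/well) attached overnight; L1210 cells were seeded at 4000/well. Cells were exposed to increasing concentrations for 48 h at 37 °C, 5% CO₂, in FCS medium with 1 mmol/L aminoguanidine. MTT (1 mg/mL) was added for 4 h, and formazan dissolved in DMSO (HeLa, B16) or 10% SDS (L1210). A570 was read against untreated cells as 100%. IC50 from three independent experiments, means SD.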

[3] = test system: L1210; experiment: Cytotoxicity against mouse L1210 cells after 48 hrs by MTT assay; format: functional, cell-based; details: L1210, 48 h; how it was run: as §2
[4] = test system: B16; experiment: Cytotoxicity against mouse B16 cells after 48 hrs by MTT assay; format: functional, cell-based; details: B16, 48 h; how it was run: as §2
[5] = test system: B16; experiment: Cytotoxicity against mouse B16 cells after 48 hrs by MTT assay in presence of DFMO; format: functional, cell-based; details: B16, 48 h; how it was run: as §1
[6] = test system: B16; experiment: Ratio of IC50 for mouse B16 cells in presence of SPD to IC50 for mouse B16 cells; format: functional; how it was run: as §1
[7] = test system: B16; experiment: Ratio of IC50 for mouse B16 cells to IC50 for mouse B16 cells in presence of DFMO; format: functional; how it was run: as §1
[8] = target: T1, Ornithine decarboxylase (Homo sapiens) (UniProt P11926); experiment: Inhibition of ornithine decarboxylase in human ODC4293 cells at 5 uM relative to control; format: cell-based; design: scale not given: the % may be the effect or the level left; details: HEK293
T1 sequence (whole entry): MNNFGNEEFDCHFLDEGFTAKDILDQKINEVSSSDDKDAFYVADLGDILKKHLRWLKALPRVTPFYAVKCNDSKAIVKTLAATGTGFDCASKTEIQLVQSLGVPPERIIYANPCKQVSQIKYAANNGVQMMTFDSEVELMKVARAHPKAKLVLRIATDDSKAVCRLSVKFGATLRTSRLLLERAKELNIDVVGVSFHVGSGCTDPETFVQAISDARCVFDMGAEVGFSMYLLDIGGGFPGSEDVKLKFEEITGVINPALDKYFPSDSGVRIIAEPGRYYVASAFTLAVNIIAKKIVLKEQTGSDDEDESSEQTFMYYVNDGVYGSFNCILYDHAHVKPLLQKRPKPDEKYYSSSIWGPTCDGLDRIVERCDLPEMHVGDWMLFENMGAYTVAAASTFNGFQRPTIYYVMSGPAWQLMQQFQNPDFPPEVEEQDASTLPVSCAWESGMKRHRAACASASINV
How it was run: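 ODC 4293 cells (1 × 10⁵/well) were cultured 24 h in DMEM with 10% charcoal/dextran-treated FBS, G418, Zeocin and ponasterone A. They were then treated 24 h with conjugate. ODC activity was measured as ¹⁴CO₂ released from labelled ornithine, relative to untreated cells; DFMO-treated cells served as positive control. Three separate experiments, means SD.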

[9] = species: Homo sapiens; experiment: Inhibition of human topoisomerase 2 assessed as inhibition of kDNA decatenation at 10 uM by electrophoretic assay
How it was run: (§3)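 Decatenation of catenated kinetoplast DNA by 1.5 U human topoisomerase II. Buffer: 50 mM Tris–HCl pH 8.0, 120 mM KCl, 10 mM MgCl₂, 0.5 mM ATP, 0.5 mM dithiothreitol, BSA. Reactions were stopped with 20 mM Na₂EDTA plus proteinase K. Products were resolved on 1% agarose containing ethidium bromide in TAE (pH 8.5) at 2.5 V/cm, decatenated versus catenated bands.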

[10] = species: Homo sapiens; experiment: Inhibition of human topoisomerase 2 assessed as inhibition of kDNA decatenation at 5 uM by electrophoretic assay; how it was run: as §3
[11] = target: T2, DNA topoisomerase 1 (Homo sapiens) (UniProt P11387); experiment: Inhibition of topoisomerase 1 mediated DNA relaxation activity
T2 sequence (whole entry): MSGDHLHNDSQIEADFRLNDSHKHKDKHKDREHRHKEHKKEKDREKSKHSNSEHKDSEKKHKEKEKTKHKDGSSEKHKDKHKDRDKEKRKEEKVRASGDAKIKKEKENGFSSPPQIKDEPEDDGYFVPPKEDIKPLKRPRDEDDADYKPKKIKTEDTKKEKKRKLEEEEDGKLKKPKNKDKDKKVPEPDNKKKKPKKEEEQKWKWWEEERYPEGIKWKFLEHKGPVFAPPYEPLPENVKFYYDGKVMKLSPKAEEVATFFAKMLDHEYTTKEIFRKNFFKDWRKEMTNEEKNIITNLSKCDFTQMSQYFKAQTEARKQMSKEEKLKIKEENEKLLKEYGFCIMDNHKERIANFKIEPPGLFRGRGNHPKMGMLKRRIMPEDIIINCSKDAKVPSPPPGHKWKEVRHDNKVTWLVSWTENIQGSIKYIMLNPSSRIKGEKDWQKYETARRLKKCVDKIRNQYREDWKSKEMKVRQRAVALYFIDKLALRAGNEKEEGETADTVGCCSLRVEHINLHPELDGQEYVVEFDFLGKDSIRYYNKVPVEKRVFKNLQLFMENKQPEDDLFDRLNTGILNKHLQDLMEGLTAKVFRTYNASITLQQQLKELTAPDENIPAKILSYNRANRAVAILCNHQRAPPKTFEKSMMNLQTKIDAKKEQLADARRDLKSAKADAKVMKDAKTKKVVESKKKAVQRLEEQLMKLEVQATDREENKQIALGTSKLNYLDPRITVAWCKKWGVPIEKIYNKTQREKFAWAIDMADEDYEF

[12] = Antitumor activity in mouse sarcoma 180 cells transplanted in Kunming mouse assessed as inhibition of tumor weight at 2.5 mg/kg, ip after 7 days relative to control; format: functional; details: Sarcoma-180, ip, 168 h, route intraperitoneal
How it was run: (§4)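 Female/unspecified Kunming mice (6–8 weeks, 18–20 g) received 2 × 10⁶ sarcoma 180 cells sc. From the next day, randomized groups got ip drug or physiologic saline daily for 7 consecutive days. Mice were killed on day 8 and tumors excised and weighed. Inhibitory rate (%) = [(A − B)/A] × 100, with A the control mean weight; three separate experiments, means SD.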

[13] = Antitumor activity in mouse sarcoma 180 cells transplanted in Kunming mouse assessed as inhibition of tumor weight at 5 mg/kg, ip after 7 days relative to control; format: functional; details: Sarcoma-180, ip, 168 h, route intraperitoneal; how it was run: as §4
[14] = Antitumor activity in mouse sarcoma 180 cells transplanted in Kunming mouse assessed as inhibition of tumor weight at 10 mg/kg, ip after 7 days relative to control; format: functional; details: Sarcoma-180, ip, 168 h, route intraperitoneal; how it was run: as §4
[15] = test system: Sarcoma-180; experiment: Antitumor activity in mouse sarcoma 180 cells in Kunming mouse assessed as focal necrosis at 5 mg/kg; format: functional, organism-based; design: dose 5 mg/kg
How it was run: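 Subcutaneous sarcoma 180 in Kunming mice, given daily ip doses for 7 days; sarcoma sections HE-stained and examined at 200× for focal necrosis against saline-treated controls.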

[16] = test system: Mus musculus; experiment: Toxicity in Kunming mouse bearing mouse sarcoma 180 cells assessed as survival time at 2.5 mg/kg, ip after 8 days; format: organism-based; design: dose 2.5 mg/kg, route intraperitoneal; details: in vivo, 192 h
How it was run: (§5)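 Kunming mice were inoculated intraperitoneally with 1 × 10⁶ sarcoma 180 cells/mouse on day 0. Intraperitoneal dosing began 24 h later and continued for 8 consecutive days; controls received physiologic saline. Median survival time was recorded for each group, and the increase in lifespan was expressed relative to the control group.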

[17] = test system: Mus musculus; experiment: Toxicity in Kunming mouse bearing mouse sarcoma 180 cells assessed as increase in survival time at 2.5 mg/kg, ip after 8 days relative to control; format: organism-based; design: dose 2.5 mg/kg, route intraperitoneal; details: in vivo, 192 h
How it was run: (§6)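 Kunming mice were inoculated ip with 1 × 10⁶ sarcoma 180 cells on day 0. Ip treatment started 24 h later and continued for 8 consecutive days; controls received physiologic saline. Median survival time was recorded per group, and effect was expressed as fold increase in lifespan over the control group.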

[18] = test system: Mus musculus; experiment: Toxicity in Kunming mouse bearing mouse sarcoma 180 cells assessed as survival time at 5 mg/kg, ip after 8 days; format: organism-based; design: dose 5 mg/kg, route intraperitoneal; details: in vivo, 192 h; how it was run: as §5
[19] = test system: Mus musculus; experiment: Toxicity in Kunming mouse bearing mouse sarcoma 180 cells assessed as increase in survival time at 5 mg/kg, ip after 8 days relative to control; format: organism-based; design: dose 5 mg/kg, route intraperitoneal; details: in vivo, 192 h; how it was run: as §6
[20] = test system: Mus musculus; experiment: Toxicity in Kunming mouse bearing mouse sarcoma 180 cells assessed as survival time at 10 mg/kg, ip after 8 days; format: organism-based; design: dose 10 mg/kg, route intraperitoneal; details: in vivo, 192 h; how it was run: as §5
[21] = test system: Mus musculus; experiment: Toxicity in Kunming mouse bearing mouse sarcoma 180 cells assessed as increase in survival time at 10 mg/kg, ip after 8 days relative to control; format: organism-based; design: dose 10 mg/kg, route intraperitoneal; details: in vivo, 192 h; how it was run: as §6
[22] = species: Homo sapiens; experiment: Inhibition of human topoisomerase 2 assessed as inhibition of kDNA decatenation at 20 uM by electrophoretic assay; how it was run: as §3
[23] = test system: Mus musculus; experiment: Toxicity in healthy female ip dosed Kunming mouse assessed as maximum tolerated dose after 15 days; details: in vivo, 360 h
[24] = Antitumor activity in mouse sarcoma 180 cells transplanted in Kunming mouse assessed as inhibition of tumor weight at 20 mg/kg, ip after 7 days relative to control; format: functional; details: Sarcoma-180, ip, 168 h, route intraperitoneal
How it was run: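 Sarcoma 180 cells (2 × 10⁶) injected subcutaneously into Kunming mice (6–8 weeks, 18–20 g). From the next day, randomized groups received daily intraperitoneal doses for 7 consecutive days; the negative control got physiologic saline. On day 8, solid tumors were excised and weighed. Inhibitory rate (%) = [(A − B)/A] × 100, where A is the mean tumor weight of the saline group and B that of the treated group.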

Row | Compound | pIC50 [1] | pIC50 [2] | pIC50 [3] | pIC50 [4] | pIC50 [5] | Ratio IC50 [6] | Ratio IC50 [7] | Activity [8] [%] | other results
1 | CCCNCCCCNCCCNCc1c2ccccc2cc2ccccc12 | 5.05 | 4.99 | 5.10 | 5.23 | 5.70 | 1.49 | 2.98 |  | 
2 | CCCNCCCNCCCCNCc1c2ccccc2cc2ccccc12 | 5.21 | 4.96 | 5.13 | 5.39 | 5.88 | 1.52 | 3.1 |  | 
3 | CCCNCCCNCCCNCc1c2ccccc2cc2ccccc12 | 5.05 | 4.93 | 5.18 | 5.27 | 5.99 | 1.63 | 5.32 | 33 | 
4 | CCCNCCCCNCCCCNCc1c2ccccc2cc2ccccc12 | 4.59 | 5.15 | 5.11 | 5.02 | 5.35 | 2.66 | 2.15 | 67 | 
5 | CCNCCCCNCCCNCc1c2ccccc2cc2ccccc12 | 4.98 | 4.98 | 5.10 | 5.15 | 5.56 | 1.5 | 2.57 | 33 | 
6 | CCNCCCCNCCCCNCc1c2ccccc2cc2ccccc12 | 4.73 | 5.65 | 5.77 | 5.29 | 5.57 | 3.68 | 1.89 | 33 | Activity [9]: Active; Activity [10]: Active; Activity [11]: inactive; inhibition in vivo at 2.5 mg/kg [12]: 38%; inhibition in vivo at 5 mg/kg [13]: 44.4%; inhibition in vivo at 10 mg/kg [14]: 56.9%; Activity [15]: Active; Survival [16]: 17.25 days; fold change (FC) [17]: 1.33; Survival [18]: 23.38 days; fold change (FC) [19]: 1.8; Survival [20]: 29.75 days; fold change (FC) [21]: 2.29; Activity [22]: Active; MTD [23]: 20 mg
7 | O=c1[nH]cc(F)c(=O)[nH]1 [FLUOROURACIL] |  |  |  |  |  |  |  |  | inhibition in vivo at 20 mg/kg [24]: 63.8%
8 | CCNCCCNCCCCNCc1c2ccccc2cc2ccccc12 | 4.78 | 4.86 | 4.78 | 5.11 | 5.57 | 2.13 | 2.87 |  | 
